According to ChEMBL document CHEMBL4004826, “Discovery of 1-(3-(benzyloxy)pyridin-2-yl)-3-(2-(piperazin-1-yl)ethyl)urea: A new modulator for amyloid beta-induced mitochondrial dysfunction” (Eur J Med Chem, 2017):

Legend:
[1] = target: Peptidyl-prolyl cis-trans isomerase F, mitochondrial (Mus musculus) (UniProt Q99KR7); assay: Inhibition of cyclophilin D in mouse HT22 cells assessed as reduction in amyloid beta (1 to 42) induced mitochondrial permeability transition pore opening by measuring increase in green to red fluorescence ratio at 5 uM pretreated for 10 mins followed by amyloid beta (1 to 42) stimulation measured at 1 hr interval for 3 hrs by JC-1 dye based fluorescence assay relative to control; assay type: cell-based; set-up: scale not given: the % may be the effect or the level left
In short: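 HT-22 cells, 30,000 per well, loaded with JC-1 at 7.5 µM final in phenol red-free Opti-MEM for 1 h 15 min at 37 °C, then PBS-washed. Compound at 5 µM for 10 min at 37 °C, then Aβ1-42 (5 µM solution) added. Red (ex/em 530/580 nm) and green (485/530 nm) fluorescence read hourly for 3 h. Green/red ratio normalized to the Aβ-alone control as 100%.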

[2] = Cytotoxicity against mouse HT22 cells assessed as cell viability at 5 uM after 24 hrs by MTT assay relative to control; assay type: cell-based, HT-22; details: read-out: Activity
In short: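 HT-22 cells, 5000 per well, seeded one day before the assay. Compound solution added, then cells incubated 24 h at 37 °C. MTT added for 2 h at 37 °C. Formazan dissolved in 10% Triton X-100 in isopropanol with 0.1 M HCl for 1 h at room temperature, then absorbance read. Viability relative to vehicle control, without Aβ.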

[3] = target: Peptidyl-prolyl cis-trans isomerase F, mitochondrial (Mus musculus) (UniProt Q99KR7); assay: (§1) Inhibition of Cyclophilin D in mouse HT22 cells assessed as neuroprotective activity against amyloid beta (1 to 42) induced impairment of ATP production by measuring assessed as recovery of ATP production at 5 uM pretreated for 10 mins followed by amyloid beta (1 to 42) stimulation measured after 7 hrs by luciferase based assay relative to control; assay type: cell-based; set-up: scale not given: the % may be the effect or the level left
In short: (§2)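 HT-22 cells, 10,000 per well, seeded one day before. Cells pretreated 10 min at 37 °C with compound, then Aβ1-42 added, and incubated 7 h. Cells were washed, lysed in 1% Triton X-100/TBST, and equal protein amounts (BCA) assayed for ATP by luciferase. Recovery was calculated against the Aβ-treated vehicle control. ATP viability comes from samples without Aβ.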

[4] = Cytotoxicity against mouse Neuro2a cells assessed as cell viability at 10 uM after 72 hrs by MTT assay relative to control; assay type: cell-based, N2a; details: read-out: Activity
In short: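 Neuro-2a cells grown in EMEM with 10% FBS and penicillin/streptomycin. A 10 mM DMSO stock was diluted 3-fold over 10 doses in DMSO, and 2000 cells were added per well. Incubated 72 h at 37 °C, 5% CO2. MTT added for 4 h, then solubilization/stop solution for 1 h. Absorbance read at 590 nm. Viability is from color intensity, with IC50 fitted to a sigmoidal dose-response curve.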

[5] = target: Peptidyl-prolyl cis-trans isomerase F, mitochondrial (Mus musculus) (UniProt Q99KR7); assay: as §1, with “cell viability” for “assessed as recovery of ATP production”, “5” for “5 uM”; in short: as §2
[6] = target: Peptidyl-prolyl cis-trans isomerase F, mitochondrial (Mus musculus) (UniProt Q99KR7); assay: Inhibition of Cyclophilin D in mouse HT22 cells assessed as reduction in amyloid beta (1 to 42) induced decrease in cell viability at 5 uM after 24 hrs by MTT assay relative to control; assay type: cell-based
In short: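 HT-22 cells, 5000 per well, pretreated 10 min with compound, then Aβ1-42 added and incubated 24 h at 37 °C. MTT added for 2 h, then acidified Triton/isopropanol solubilization, and absorbance read at 570 nm. Percent inhibition calculated relative to vehicle control with Aβ.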

[7] = Effective permeability of the compound at pH 7.4 at 50 uM after 4 hrs by PAMPA; assay type: physicochemical; details: read-out: Peff
In short: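 BBB-PAMPA (double-sink) setup. 10 mM DMSO stocks were diluted to 50 µM in buffer pH 7.4 as the donor, with brain sink buffer as the acceptor. Incubated 4 h at 26 °C. Donor, acceptor and reference concentrations measured by UV (230–498 nm), and Pe calculated on a double-sink basis.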

N2a [8] = assay: Induction of reactive oxygen species production in mouse Neuro2a cells assessed as H2O2 level at 10 uM after 6 hrs by ROS-Glo luminescence assay relative to control; assay type: cell-based
In short: (§3)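 Neuro-2a cells, 2000 per well, given compounds from 10-dose 3-fold serial dilutions of 10 mM DMSO stocks. H2O2 substrate added immediately, then 6 h at 37 °C, 5% CO2. ROS-Glo detection reagent added for 20 min at RT, then luminescence read. H2O2 expressed as fold of untreated, with IC50 fitted from the dose series.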

N2a [9] = assay: Cytotoxicity against mouse Neuro2a cells assessed as cell viability after 72 hrs by MTT assay; assay type: ADME, cell-based
N2a [10] = assay: Inhibition of reactive oxygen species production in mouse Neuro2a cells assessed as decrease in H2O2 levels after 6 hrs by ROS-Glo luminescence assay; assay type: functional, cell-based; in short: as §3
[11] = target: Peptidyl-prolyl cis-trans isomerase F, mitochondrial (Mus musculus) (UniProt Q99KR7); assay: Inhibition of Cyclophilin D in mouse HT22 cells assessed as reduction in amyloid beta (1 to 42) induced reactive oxygen species production at 5 uM after 6 hrs by CMH2DCFDA dye based fluorescence assay relative to control; assay type: cell-based
In short: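 HT-22 cells, 10,000 per well, treated with compound plus Aβ1-42 in Opti-MEM for 6 h. Cells loaded with CM-H2DCFDA (diluted from 1 mM stock) in HBSS for 30 min at 37 °C, then Hoechst added. Total fluorescence intensity per well taken from high-content imaging. Inhibition expressed as percent of the Aβ-induced signal increase.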

[12] = target: Voltage-gated inwardly rectifying potassium channel KCNH2 (Homo sapiens, UniProt Q12809); assay: Displacement of [3H]-Astemizole from human ERG expressed in HEK293 cell membranes measured after 1 hr by microbeta counting method
In short: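 Radioligand binding to membranes (2.5 µg) from HEK-293 cells expressing hERG. Buffer was 50 mM Hepes pH 7.4 with 60 mM KCl, 0.1% BSA and 4 nM [3H]astemizole, incubated 1 h at RT. Samples filtered through PEI-soaked filtermat. Non-specific binding defined with 0.1 µM astemizole. Used 5–6 test concentrations in duplicate, with isotherms from two assays.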

Peptidyl-prolyl cis-trans isomerase F, mitochondrial (Mus musculus), sequence (Q99KR7 whole entry): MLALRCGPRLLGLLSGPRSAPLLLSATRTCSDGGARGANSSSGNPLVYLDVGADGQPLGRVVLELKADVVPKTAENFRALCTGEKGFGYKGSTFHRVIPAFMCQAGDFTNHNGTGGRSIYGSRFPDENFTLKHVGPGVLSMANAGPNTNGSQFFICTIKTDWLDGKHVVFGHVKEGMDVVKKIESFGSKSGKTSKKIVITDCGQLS
Voltage-gated inwardly rectifying potassium channel KCNH2, sequence (Q12809 whole entry): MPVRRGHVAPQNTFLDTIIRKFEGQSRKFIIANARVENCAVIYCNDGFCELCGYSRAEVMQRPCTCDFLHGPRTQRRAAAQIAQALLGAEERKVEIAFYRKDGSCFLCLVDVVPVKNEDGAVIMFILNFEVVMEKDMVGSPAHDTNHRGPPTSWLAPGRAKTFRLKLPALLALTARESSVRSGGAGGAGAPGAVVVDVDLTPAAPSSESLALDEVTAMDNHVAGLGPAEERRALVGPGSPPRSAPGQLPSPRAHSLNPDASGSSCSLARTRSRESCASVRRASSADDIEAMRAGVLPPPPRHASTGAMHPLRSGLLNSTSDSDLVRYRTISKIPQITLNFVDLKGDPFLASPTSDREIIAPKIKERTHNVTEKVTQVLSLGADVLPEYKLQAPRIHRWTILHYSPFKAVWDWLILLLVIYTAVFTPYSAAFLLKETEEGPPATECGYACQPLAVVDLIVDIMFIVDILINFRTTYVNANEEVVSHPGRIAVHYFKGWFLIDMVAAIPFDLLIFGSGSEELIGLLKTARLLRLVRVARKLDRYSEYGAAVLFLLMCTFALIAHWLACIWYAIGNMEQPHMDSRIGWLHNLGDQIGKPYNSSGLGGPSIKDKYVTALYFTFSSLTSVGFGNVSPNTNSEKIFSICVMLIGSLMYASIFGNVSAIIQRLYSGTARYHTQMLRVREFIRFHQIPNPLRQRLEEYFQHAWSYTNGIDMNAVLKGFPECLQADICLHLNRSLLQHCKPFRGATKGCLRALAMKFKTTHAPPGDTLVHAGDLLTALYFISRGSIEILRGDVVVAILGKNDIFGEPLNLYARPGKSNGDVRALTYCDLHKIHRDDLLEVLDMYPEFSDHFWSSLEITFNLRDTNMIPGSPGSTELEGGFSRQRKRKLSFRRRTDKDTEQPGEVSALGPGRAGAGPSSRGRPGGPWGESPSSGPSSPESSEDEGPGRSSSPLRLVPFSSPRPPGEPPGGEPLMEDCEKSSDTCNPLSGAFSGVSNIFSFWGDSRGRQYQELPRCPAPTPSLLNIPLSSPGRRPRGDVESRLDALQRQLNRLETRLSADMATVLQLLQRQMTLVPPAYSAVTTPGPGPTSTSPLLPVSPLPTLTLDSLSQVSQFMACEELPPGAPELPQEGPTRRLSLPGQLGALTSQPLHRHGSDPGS

Row | Structure (SMILES) | Activity [1] [%] | Activity [3] [%] | viability at 72 h, 10 µM [4] [%] | Activity [5] [%] | fold change (FC) (N2a [8]) | IC50 (N2a [10]) [µM] | other results
1 | CCNC(=O)Nc1ncccc1OCc1ccc(F)cc1 | 127 |  |  |  |  |  | 
2 | CC(C)(C)NC(=O)Nc1ncccc1OCc1ccc(F)cc1 | 49 |  |  |  |  |  | 
3 | CC(C)(C)NC(=O)Nc1ncccc1OCc1ccccc1 | 23 | 72 | 106 | 103 | 0.92 | > 10 | viability at 24 h, 5 µM [2]: 92%; inhibition [6]: 11%; Papp at 4 h, 50 µM [7]: 45.1 ×10⁻⁶ cm/s; IC50 (N2a [9]): > 10 µM; inhibition [11]: 95%
4 | O=C(NCCCl)Nc1ncccc1OCc1ccccc1 | 169 |  |  |  |  |  | 
5 | O=C(Nc1ncccc1OCc1cccc(Cl)c1)NC1CCCCCC1 | 46 |  |  |  |  |  | 
6 | Cn1c(=O)c2[nH]cnc2n(C)c1=O.O [THEOPHYLLINE] |  |  |  |  |  |  | Papp at 4 h, 50 µM [7]: 0.29 ×10⁻⁶ cm/s
7 | CC(C)(C)CC(C)(C)NC(=O)Nc1ncccc1OCc1cccc(Cl)c1 | 50 |  |  |  |  |  | 
8 | CCNC(=O)Nc1ncccc1OCc1cccc(F)c1 | 14 | 41 | 96.6 | 102 | 1.14 | > 10 | IC50 (N2a [9]): > 10 µM
9 | O=C(Nc1ncccc1OCc1ccccc1)NC1CCCCCC1 | 130 |  |  |  |  |  | 
10 | CC(C)(C)CC(C)(C)NC(=O)Nc1ncccc1OCc1cccc(F)c1 | 31 | -140 | 101 | 30 | 1.02 | > 10 | IC50 (N2a [9]): > 10 µM
11 | O=C(NCCCl)Nc1ncccc1OCc1cccc(Cl)c1 | 73 |  |  |  |  |  | 
12 | CC(C)(C)NC(=O)Nc1ncccc1OCc1cccc(Cl)c1 | 176 |  |  |  |  |  | 
13 | CCNC(=O)Nc1ncccc1OCc1ccccc1Cl | 49 |  |  |  |  |  | 
14 | O=C(Nc1ncccc1OCc1ccc(F)cc1)NC1CCCCCC1 | 28 | 40 | 93.2 | 99 | 0.91 | > 10 | IC50 (N2a [9]): > 10 µM
15 | NC(=O)CN1CCCC1=O |  | 127 |  | 88 |  |  | viability at 24 h, 5 µM [2]: 132%; inhibition [6]: 29%; inhibition [11]: 129%
16 | O=C(NCCN1CCNCC1)Nc1ncccc1OCc1cccc(Cl)c1 | 48 |  |  |  |  |  | 
17 | O=C(NCCCl)Nc1ncccc1OCc1ccccc1Cl | 41 |  |  |  |  |  | 
18 | O=C(NCCCl)Nc1ncccc1OCc1ccc(Cl)cc1 | 131 |  |  |  |  |  | 
19 | O=C(NCCCl)Nc1ncccc1OCc1ccc(F)cc1 | 64 |  |  |  |  |  | 
20 | CN[C@@H]1C[C@H]2O[C@@](C)([C@@H]1OC)n1c3ccccc3c3c4c(c5c6ccccc6n2c5c31)C(=O)NC4 [STAUROSPORINE] |  |  | 1.3 |  |  |  | 
21 | CC(=O)[C@H]1CC[C@H]2[C@@H]3CCC4=CC(=O)CC[C@]4(C)[C@H]3CC[C@]12C [PROGESTERONE] |  |  |  |  |  |  | Papp at 4 h, 50 µM [7]: 48.8 ×10⁻⁶ cm/s
22 | CC(C)(C)NC(=O)Nc1ncccc1OCc1cccc(F)c1 | 44 | 45 | 95.8 | 129 | 0.94 | > 10 | IC50 (N2a [9]): > 10 µM
23 | CCNC(=O)Nc1ncccc1OCc1ccc(Cl)cc1 | 94 |  |  |  |  |  | 
24 | O=C(Nc1ncccc1OCc1ccccc1Cl)NC1CCCCCC1 | 41 |  |  |  |  |  | 
25 | O=C(Nc1ncccc1OCc1ccc(Cl)cc1)NC1CCCCCC1 | 19 | 47 | 85.2 | 105 | 1.15 | > 10 | IC50 (N2a [9]): > 10 µM
26 | CC1=CC(=O)c2ccccc2C1=O [MENADIONE] |  |  |  |  | 6.94 | 2.69 | 
27 | CC(C)(C)CC(C)(C)NC(=O)Nc1ncccc1OCc1ccccc1Cl | 21 |  |  |  |  |  | 
28 | O=C(Nc1ncccc1OCc1cccc(F)c1)NC1CCCCCC1 | 91 |  |  |  |  |  | 
29 | CC(C)(C)NC(=O)Nc1ncccc1OCc1ccc(Cl)cc1 | 35 | 13 | 93.1 | 104 | 0.91 | > 10 | IC50 (N2a [9]): > 10 µM
30 | O=C(NCCN1CCNCC1)Nc1ncccc1OCc1ccccc1 | 16 | 87 | 102 | 78 | 0.97 | > 10 | viability at 24 h, 5 µM [2]: 133%; inhibition [6]: 81%; Papp at 4 h, 50 µM [7]: 20.6 ×10⁻⁶ cm/s; IC50 [12]: > 28.7 µM; IC50 (N2a [9]): > 10 µM; inhibition [11]: 97%
